Measurements gathered from unrelated publications.
Lines come from different studies, so protocols differ.
Nectin-4: Nectin-4 (Homo sapiens, UniProt Q96NY8)
PFF0160c: Dihydroorotate dehydrogenase (quinone), mitochondrial (PFF0160c, Plasmodium falciparum, UniProt Q08210)
SIGMAR1: Sigma non-opioid intracellular receptor 1 (SIGMAR1, Homo sapiens, UniProt Q99720)
Oprm1: Mu-type opioid receptor (Oprm1, Mus musculus, UniProt P42866)

CCn1cc(C(=O)NC2CCNCC2)n(Cc2ccccc2)c1=O  IC50 (Dihydroorotate dehydrogenase (quinone), mitochondrial (PFF0160c, Plasmodium falciparum, UniProt Q08210, E182D); enzyme activity, inhibitor, absorbance): 8940 nM
CCCC[C@@H]1NC(=O)[C@H](Cc2ccc(O)cc2)NC(=O)[C@@H]2CCCN2C(=O)[C@H](CC(=O)O)NC(=O)[C@H](C)NC(=O)[C@H](Cc2ccccc2)NC(=O)[C@@H]2CSCCC(=O)N3CN(CN(C3)C(=O)CCSC[C@@H](C(=O)N[C@@H](CNC(=O)CCc3cn(CCOCCOCCOCCOCCOCCOCCOCCOCCOCCOCCOCCOCCOCCOCCOCCOCCOCCOCCOCCOCCOCCOCCOCCNC(=O)N[C@H]4CSCCC(=O)N5CN6CN(C5)C(=O)CCSC[C@H](NC(=O)[C@@H](CC(=O)O)NC(=O)[C@H](Cc5cccc7ccccc57)NC(=O)[C@@H]5CCCN5C4=O)C(=O)N[C@@H](CCSC)C(=O)N[C@@H](CCCCNC(=N)N)C(=O)N[C@@H](CC(=O)O)C(=O)N[C@@H](Cc4c[nH]c5ccccc45)C(=O)N[C@@H](CO)C(=O)N[C@@H]([C@@H](C)O)C(=O)N4CCC[C@H]4C(=O)N4C[C@H](O)C[C@H]4C(=O)N[C@@H](Cc4c[nH]c5ccccc45)C(=O)N[C@H](C(N)=O)CSCCC6=O)nn3)C(N)=O)NC1=O)C(=O)CCSC[C@H](NC(=O)[C@H](C)NC(C)=O)C(=O)N[C@@H]([C@@H](C)CC)C(=O)N[C@@H](CCC(=O)O)C(=O)N[C@@H](CCC(=O)O)C(=O)NCC(=O)N[C@@H](CCC(N)=O)C(=O)N[C@@H](Cc1ccc(O)cc1)C(=O)N2  Kd (Nectin-4; binding, SPR): 1.8 nM
CCn1c(-c2ccccc2)cc2nnc3ccccc3c21  IC50 (PFF0160c; enzyme activity, inhibitor, absorbance): 458 nM
COc1ccc(CN2CCN(Cc3ccccc3)CC2)cc1  Ki (SIGMAR1; ligand displacement, radioligand): 13.8 nM
O=C(N[C@@H]1C=C[C@@]2(O)[C@H]3Cc4ccc(O)c5c4[C@@]2(CCN3CC2CC2)[C@H]1O5)c1c[nH]c2ncccc12  Ki (Oprm1; ligand displacement, radioligand): 0.28 nM
Cc1noc(-c2cccs2)c1C(=O)NCCc1cccc(Cl)c1  IC50 (PFF0160c; enzyme activity, inhibitor, absorbance): 689 nM
COc1cc2nc(N3CCCN(C)CC3)nc(NC3CCN(Cc4ccccc4)CC3)c2cc1OC  Ki (SIGMAR1; ligand displacement, radioligand): > 10000 nM
O=C(N[C@@H]1C=C[C@@]2(O)[C@H]3Cc4ccc(O)c5c4[C@@]2(CCN3CC2CC2)[C@H]1O5)c1c[nH]c2ccncc12  Ki (Oprm1; ligand displacement, radioligand): 0.94 nM
CCCC[C@@H]1NC(=O)[C@H](Cc2ccc(O)cc2)NC(=O)[C@@H]2CCCN2C(=O)[C@H](CC(=O)O)NC(=O)[C@H](C)NC(=O)[C@H](Cc2ccccc2)NC(=O)[C@@H]2CSCCC(=O)N3CN(CN(C3)C(=O)CCSC[C@@H](C(=O)N[C@@H](C)C(N)=O)NC1=O)C(=O)CCSC[C@H](NC(C)=O)C(=O)N[C@@H](CC(C)(C)C)C(=O)N1CCC[C@H]1C(=O)N[C@@H](CCC(=O)O)C(=O)N[C@H](CCCCNC(=O)CCc1cn(CCOCCOCCOCCOCCOCCC(=O)NCCCC[C@H]3NC(=O)[C@H](Cc4cccc5ccccc45)NC(=O)[C@@H]4CCCN4C(=O)[C@@H](NC(C)=O)CSCCC(=O)N4CN5CN(C4)C(=O)CCSC[C@H](NC3=O)C(=O)N[C@@H](CCSC)C(=O)N[C@@H](CCCCNC(=N)N)C(=O)N[C@@H](CCC(=O)O)C(=O)N[C@@H](Cc3c[nH]c4ccccc34)C(=O)N[C@@H](CO)C(=O)N[C@@H]([C@@H](C)O)C(=O)N3CCC[C@H]3C(=O)N3C[C@H](O)C[C@H]3C(=O)N[C@@H](Cc3c[nH]c4ccccc34)C(=O)N[C@H](C(N)=O)CSCCC5=O)nn1)C(=O)N1CCC[C@H]1C(=O)N[C@@H](Cc1ccc(O)cc1)C(=O)N2  Kd (Nectin-4; binding, SPR): 1.8 nM
O=C(N[C@H]1C=C[C@@]2(O)[C@H]3Cc4ccc(O)c5c4[C@@]2(CCN3CC2CC2)[C@H]1O5)c1c[nH]c2cnccc12  Ki (Oprm1; ligand displacement, radioligand): 1.16 nM
CCCC[C@@H]1NC(=O)[C@H](Cc2ccc(O)cc2)NC(=O)[C@@H]2CCCN2C(=O)[C@H](CC(=O)O)NC(=O)[C@H](C)NC(=O)[C@H](Cc2ccccc2)NC(=O)[C@@H]2CSCCC(=O)N3CN(CN(C3)C(=O)CCSC[C@@H](C(=O)N[C@@H](C)C(N)=O)NC1=O)C(=O)CCSC[C@H](NC(C)=O)C(=O)N[C@@H](CC(C)(C)C)C(=O)N1CCC[C@H]1C(=O)N[C@@H](CCC(=O)O)C(=O)N[C@H](CCCCNC(=O)CCc1cn(CCOCCOCCOCCOCCOCCC(=O)NCCCC[C@H]3NC(=O)[C@H](Cc4cccc5ccccc45)NC(=O)[C@@H]4CCCN4C(=O)[C@@H](NC(C)=O)CSCCC(=O)N4CN5CN(C4)C(=O)CCSC[C@H](NC3=O)C(=O)N[C@@H](CCSC)C(=O)N[C@@H](CCCCNC(=N)N)C(=O)N[C@@H](CC(=O)O)C(=O)N[C@@H](Cc3c[nH]c4ccccc34)C(=O)N[C@@H](CO)C(=O)N[C@@H]([C@@H](C)O)C(=O)N3CCC[C@H]3C(=O)N3C[C@H](O)C[C@H]3C(=O)N[C@@H](Cc3c[nH]c4ccccc34)C(=O)N[C@H](C(N)=O)CSCCC5=O)nn1)C(=O)N1CCC[C@H]1C(=O)N[C@@H](Cc1ccc(O)cc1)C(=O)N2  Kd (Nectin-4; binding, SPR): 1.3 nM
